Molecular target: NAD-dependent protein deacylase sirtuin-5, mitochondrial (Homo sapiens, UniProt Q9NXA8)
Test: Inhibition of SIRT5
How it was run: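 Recombinant SIRT5 at 50 ng/well (~30 nM, 50 μL) with succinyllysine AMC substrate and NAD in Tris-Cl pH 8.0/BSA buffer. Inhibitor dilutions were prepared in assay buffer from DMSO stocks. IC50 from nonlinear regression of dose–response, two assays in duplicate.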

Chain of NAD-dependent protein deacylase sirtuin-5, mitochondrial (Q9NXA8 whole entry): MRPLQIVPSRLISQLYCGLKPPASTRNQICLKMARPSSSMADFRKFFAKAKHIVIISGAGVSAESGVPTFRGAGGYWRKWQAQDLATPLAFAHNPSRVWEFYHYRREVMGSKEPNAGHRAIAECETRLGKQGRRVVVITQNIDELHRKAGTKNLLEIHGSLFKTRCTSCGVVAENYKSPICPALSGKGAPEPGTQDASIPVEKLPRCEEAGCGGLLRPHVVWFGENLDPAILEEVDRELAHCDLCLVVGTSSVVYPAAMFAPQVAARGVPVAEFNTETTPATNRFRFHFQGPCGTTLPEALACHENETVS

IC50	Structure (SMILES)
> 100 µM	O=C(O)CCCc1ccccc1
> 100 µM	N#C/C(=C\c1ccc(-c2cc(Cl)ccc2Cl)o1)C(=O)Nc1cccc2ncccc12
> 100 µM	CC(NC(=O)c1ccccc1/N=C/c1c(O)ccc2ccccc12)c1ccccc1 (centres undefined) [SIRTINOL]
> 100 µM	O=C(CCCCCCC(=O)Nc1ccccc1)NO [VORINOSTAT]

— ChEMBL document CHEMBL2163301, “Substrates for efficient fluorometric screening employing the NAD-dependent sirtuin 5 lysine deacylase (KDAC) enzyme” (J Med Chem, 2012)
